{
  "source": "ChEMBL document CHEMBL1155548",
  "about": "“Synthesis and evaluation of new endomorphin-2 analogues containing (Z)-alpha,beta-didehydrophenylalanine (Delta(Z)Phe) residues” (J Med Chem, 2010)",
  "biological_target": "Delta-type opioid receptor (Homo sapiens, UniProt P41143)",
  "sequence (P41143 whole entry)": "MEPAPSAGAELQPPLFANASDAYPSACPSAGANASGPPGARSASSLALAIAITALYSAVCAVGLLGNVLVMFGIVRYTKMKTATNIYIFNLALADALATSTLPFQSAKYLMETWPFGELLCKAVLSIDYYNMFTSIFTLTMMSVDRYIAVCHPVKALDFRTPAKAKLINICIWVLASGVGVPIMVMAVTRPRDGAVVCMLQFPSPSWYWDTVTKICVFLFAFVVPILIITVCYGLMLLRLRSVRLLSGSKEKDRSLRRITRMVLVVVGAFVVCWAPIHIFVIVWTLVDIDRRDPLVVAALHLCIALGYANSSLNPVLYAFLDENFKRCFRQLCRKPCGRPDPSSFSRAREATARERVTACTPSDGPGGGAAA",
  "assay": "Displacement of [3H]DPDPE from human delta opioid receptor expressed in HEK293 cells up to 100 uM; call rule not given here",
  "assay_type": "cell-based",
  "in_short": "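Crude membranes from transfected cells: HN9.10 cells expressing rat μ-opioid receptor, competed against μ-selective agonist [³H]DAMGO; HEK293 cells expressing human δ-opioid receptor, competed against δ-selective agonist [³H]DPDPE. Competitive displacement with three independent experiments, fitted by non-linear regression; Ki derived from IC50 via Cheng–Prusoff equation.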",
  "data": [
    {"smiles": "NC(=O)[C@H](Cc1ccccc1)NC(=O)/C(=C/c1ccccc1)NC(=O)[C@@H]1CCCN1C(=O)[C@@H](N)Cc1ccc(O)cc1", "values": [
      {"measurement": "Ki", "value": "Not Active"}
    ]}
  ]
}
